The term IC50 denotes the point on the concentration scale where inhibition reaches its midpoint.

One test concerns PC-3. As to the kind of experiment: (§1) Cytotoxicity against human PC3 cells assessed as growth inhibition at 50 uM. It is filed as functional. The method, boiled down: (§2)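 Growth inhibition calculated from absorbance as 100 − (sample absorbance / vehicle absorbance × 100).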
For the next test, the system named is MCF7. The experiment in a line: Cytotoxicity against human MCF7 cells as growth inhibition at 50 uM. The class given is functional. The following applies: for inhibition of growth at 50 µM: read-out: GI. The method, boiled down: as §2
A further test deals with SK-LU-1. The experiment in a line: (§3) Cytotoxicity against human SKLU1 cells as growth inhibition at 50 uM. The class given is functional. The method, boiled down:
as §2

The target of test [1] is T1, 3-oxo-5-alpha-steroid 4-dehydrogenase 1 (Rattus norvegicus, UniProt P24008).
T1 sequence (P24008 whole entry): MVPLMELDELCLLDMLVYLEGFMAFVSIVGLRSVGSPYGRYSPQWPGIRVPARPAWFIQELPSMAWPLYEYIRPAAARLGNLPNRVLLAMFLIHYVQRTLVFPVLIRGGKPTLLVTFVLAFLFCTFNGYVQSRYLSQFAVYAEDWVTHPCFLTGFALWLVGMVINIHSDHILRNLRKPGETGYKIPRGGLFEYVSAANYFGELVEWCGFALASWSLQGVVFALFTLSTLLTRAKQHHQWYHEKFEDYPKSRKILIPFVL
As to the kind of experiment: Inhibition of rat liver type 1 5alpha-reductase assessed as transformation of testosterone to dihydrotestosterone. The method, boiled down: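 Enzyme source: liver microsomes from overnight-fasted adult rats (8-month, 500 g), prepared in buffer A (20 mM sodium phosphate pH 6.5, 0.32 M sucrose, 0.1 mM DTT) at 4 °C, resuspended at 20 mg protein/mL. Inhibitors at 1 × 10⁻¹⁰ to 10⁻⁴ M. Radiolabelled T→DHT conversion quantified from TLC-plate radioactivity. IC50 taken from inhibition curves.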

For a further test, the target named is T2, Androgen receptor (Rattus norvegicus, UniProt P15207).
T2 sequence (P15207 whole entry): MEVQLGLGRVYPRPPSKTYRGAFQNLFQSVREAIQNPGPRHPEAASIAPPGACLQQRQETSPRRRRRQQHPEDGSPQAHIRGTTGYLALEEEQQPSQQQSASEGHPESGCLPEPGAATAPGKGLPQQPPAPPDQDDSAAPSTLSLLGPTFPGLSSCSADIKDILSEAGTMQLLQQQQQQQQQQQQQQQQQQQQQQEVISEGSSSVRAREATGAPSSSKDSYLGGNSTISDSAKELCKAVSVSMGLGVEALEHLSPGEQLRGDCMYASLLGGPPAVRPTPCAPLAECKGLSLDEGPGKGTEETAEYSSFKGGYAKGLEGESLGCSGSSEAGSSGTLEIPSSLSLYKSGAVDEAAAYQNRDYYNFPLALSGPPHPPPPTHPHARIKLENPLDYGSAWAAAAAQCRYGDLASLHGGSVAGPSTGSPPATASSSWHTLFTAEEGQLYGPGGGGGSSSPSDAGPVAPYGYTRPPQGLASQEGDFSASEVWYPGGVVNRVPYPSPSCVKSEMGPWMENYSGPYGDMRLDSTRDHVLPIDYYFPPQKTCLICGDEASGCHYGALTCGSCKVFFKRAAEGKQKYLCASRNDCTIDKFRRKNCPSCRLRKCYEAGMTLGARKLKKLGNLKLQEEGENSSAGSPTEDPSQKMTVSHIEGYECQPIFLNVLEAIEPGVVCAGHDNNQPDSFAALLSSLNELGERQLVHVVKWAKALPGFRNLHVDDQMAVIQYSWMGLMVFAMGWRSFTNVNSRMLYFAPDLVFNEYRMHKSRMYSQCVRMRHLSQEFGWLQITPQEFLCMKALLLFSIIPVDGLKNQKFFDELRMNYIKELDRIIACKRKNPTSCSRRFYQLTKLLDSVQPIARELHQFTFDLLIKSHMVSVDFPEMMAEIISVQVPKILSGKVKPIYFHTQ
As to the kind of experiment: Displacement of [3H}-MIB from rat prostate cytosol androgen receptor assessed as relative binding affinity. A general note: In a radioligand displacement assay an active substance lowers the binding of a labelled ligand.

Test [2] concerns Syrian golden hamster. The experiment in a line: Increase of diameter of pigmented spot of flank organs in gonadectomized golden hamster at 2 mg/kg, sc qd for 6 days co-administered with 1 mg/kg of testosterone (reference value: 2.03 +/- 0.63 millimeter). The class given is functional, Mesocricetus auratus.
For test [3], the system named is Syrian golden hamster. As to the kind of experiment: Increase of prostate weight in gonadectomized golden hamster at 2 mg/kg, sc qd for 6 days co-administered with 1 mg/kg of testosterone (reference value: 50.4 +/- 9.9 mg). It is filed as functional, Mesocricetus auratus, Prostate gland.
For test [4], the system named is Syrian golden hamster. The experiment in a line: Increase of seminal vesicles weight in gonadectomized golden hamster at 2 mg/kg, sc qd for 6 days co-administered with 1 mg/kg of testosterone (reference value: 96.11 +/- 12.5 mg). The class given is functional, Mesocricetus auratus.
For test [5], the target named is T3, 3-oxo-5-alpha-steroid 4-dehydrogenase 2 (Homo sapiens, UniProt P31213).
T3 sequence (P31213 whole entry): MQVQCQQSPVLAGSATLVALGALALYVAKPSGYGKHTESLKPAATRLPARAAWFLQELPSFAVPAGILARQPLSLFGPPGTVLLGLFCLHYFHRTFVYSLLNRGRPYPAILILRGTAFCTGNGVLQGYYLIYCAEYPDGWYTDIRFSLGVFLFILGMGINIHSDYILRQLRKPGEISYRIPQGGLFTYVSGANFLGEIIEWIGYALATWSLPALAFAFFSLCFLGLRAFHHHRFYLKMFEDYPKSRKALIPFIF
As to the kind of experiment: Inhibition of human prostate type 2 5alpha-reductase assessed as transformation of testosterone to dihydrotestosterone. The class given is tissue-based, Prostate gland. The method, boiled down: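 Enzyme source: normal prostate from a person, homogenized in buffer A (20 mM sodium phosphate pH 6.5, 0.32 M sucrose, 0.1 mM DTT), pelleted at 1500 × g, resuspended at 5 mg protein/mL. Inhibitors at 1 × 10⁻¹⁰ to 10⁻⁴ M. Radiolabelled T→DHT conversion quantified by TLC lane radioactivity against total plate radioactivity. IC50 taken from inhibition curves.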

A short description of test [6]: as §1. The class given is functional. The following applies: PC-3, read-out: GI. The method, boiled down: as §2
Test [7] is described as follows: as §3. It is filed as functional. To be noted: SK-LU-1, read-out: GI. The method, boiled down: as §2

Calls of active or inactive are those of the source. No cut-off for these calls is given here.

For `C[C@]12CC[C@H](OC(=O)C3CCCCCC3)CC1=CC[C@@H]1[C@@H]2CC[C@]2(C)C(C(=O)Cn3cncn3)=CC[C@@H]12`, the “growth inhibition (GI)” value in the test on PC-3, with MCF7 and in the test on SK-LU-1 was “inactive” each time. Further, the IC50 entry (in test [1]; on Androgen receptor) was “Not Active” each time. Besides, the Activity amounted to 4.45 mm with Syrian golden hamster [2], 78.2 mg in the test with Syrian golden hamster [3] and 203.98 mg in the test on Syrian golden hamster [4].

For `C[C@]12CC[C@H](OC(=O)C3CCCC3)CC1=CC[C@@H]1[C@@H]2CC[C@]2(C)C(C(=O)Cn3cncn3)=CC[C@@H]12`, the “growth inhibition (GI)” value in the test with PC-3, with MCF7 and with SK-LU-1 was “inactive” in each case. The half-inhibitory concentration (IC50) entry (in [1]; in test [5]; at Androgen receptor) was “Not Active” in each case. For the same compound, the Activity was 2.8 mm with Syrian golden hamster [2], 97 mg with Syrian golden hamster [3] and 120 mg in the test on Syrian golden hamster [4].

For the compound `CCCCC(=O)O[C@H]1CC[C@@]2(C)C(=CC[C@@H]3[C@@H]2CC[C@]2(C)C(C(=O)Cn4cncn4)=CC[C@@H]32)C1`, the inhibition of growth at 50 µM in [6] amounted to 38.2%; in the test on MCF7 it was 38.5%; in [7], 20.2%. The IC50 in [1] (read-out: IC50) is 0.32 µM; in test [5], “Not Active”; at Androgen receptor it was “Not Active”. Further, the Activity in the test on Syrian golden hamster [2] worked out at 3.71 mm; with Syrian golden hamster [3], 82.3 mg; with Syrian golden hamster [4], 180.03 mg.

As to `C[C@]12CC[C@H](OC(=O)C3CCCCC3)CC1=CC[C@@H]1[C@@H]2CC[C@]2(C)C(C(=O)Cn3cncn3)=CC[C@@H]12`, the “growth inhibition (GI)” value in the test with PC-3, in the test with MCF7 and in the test on SK-LU-1 was “inactive” each time. Further, the IC50 result (in test [1]; in [5]; on Androgen receptor) was “Not Active” each time. The Activity in the test on Syrian golden hamster [2] was 3 mm; in the test on Syrian golden hamster [3], 88 mg; in the test on Syrian golden hamster [4], 150 mg.

As for `C[C@]12CC[C@H](OC(=O)C3CCC3)CC1=CC[C@@H]1[C@@H]2CC[C@]2(C)C(C(=O)Cn3cncn3)=CC[C@@H]12`, the “growth inhibition (GI)” value in the test on PC-3, in the test on MCF7 and in the test on SK-LU-1 was “inactive” throughout. Further, the IC50 entry (in test [1]; in [5]; at Androgen receptor) was “Not Active” throughout. The Activity with Syrian golden hamster [2] was determined as 2.14 mm; in the test with Syrian golden hamster [3], 100 mg; with Syrian golden hamster [4] it was 130 mg.

For the compound `CCCCCC(=O)O[C@H]1CC[C@@]2(C)C(=CC[C@@H]3[C@@H]2CC[C@]2(C)C(C(=O)Cn4cncn4)=CC[C@@H]32)C1`, the values for the inhibition of growth at 50 µM (in test [6]; with MCF7; in test [7]) were 16.9%, 14.4% and 6.4%, respectively. For the same compound, the IC50 was 100 µM in test [1] (read-out: IC50), “Not Active” in test [5] and “Not Active” at Androgen receptor. In addition, the Activity in the test with Syrian golden hamster [2] was determined as 2.8 mm; with Syrian golden hamster [3], 86.9 mg; with Syrian golden hamster [4] it was 200 mg.

Regarding `CC(=O)O[C@H]1CC[C@@]2(C)C(=CC[C@@H]3[C@@H]2CC[C@]2(C)C(C(=O)Cn4cncn4)=CC[C@@H]32)C1`, the inhibition of growth at 50 µM was 56.2% in test [6], 59.4% in the test on MCF7 and 74.8% in [7]. Moreover, the half-maximal inhibitory concentration (IC50) entry is “Not Active” in test [1], 100 µM in test [5] (read-out: IC50) and “Not Active” on Androgen receptor. In addition, the Activity with Syrian golden hamster [2] is 2.9 mm; with Syrian golden hamster [3], 87.65 mg; in the test with Syrian golden hamster [4], 216.075 mg.

`C[C@]12CC[C@H](OC(=O)C3CC3)CC1=CC[C@@H]1[C@@H]2CC[C@]2(C)C(C(=O)Cn3cncn3)=CC[C@@H]12`: the “growth inhibition (GI)” value in the test with PC-3, in the test with MCF7 and with SK-LU-1 was “inactive” throughout. The IC50 result is “Not Active” in test [1], 118 µM in test [5] (read-out: IC50) and “Not Active” on Androgen receptor. The Activity in the test with Syrian golden hamster [2] is on record as 2.88 mm; in the test on Syrian golden hamster [3], 107.48 mg; in the test on Syrian golden hamster [4] it was 180.3 mg.

On to `CC(=O)N1CCN(c2ccc(OCC3COC(Cn4ccnc4)(c4ccc(Cl)cc4Cl)O3)cc2)CC1` (stereo unspecified) [KETOCONAZOLE], for which the inhibition of growth at 50 µM was 88.5% in test [6], 95.2% with MCF7 and 73.4% in [7].

With `C[C@]12CC[C@H](O)CC1=CC[C@@H]1[C@@H]2CC[C@]2(C)C(C(=O)Cn3cncn3)=CC[C@@H]12`, the inhibition of growth at 50 µM was 61.3% in test [6], 62.1% in the test on MCF7 and 88.9% in [7]. For the same compound, the 50% inhibitory concentration (IC50) result (in test [1]; in [5]; on Androgen receptor) was “Not Active” in each case. Further, the Activity came to 3.05 mm with Syrian golden hamster [2], 89 mg in the test with Syrian golden hamster [3] and 163.33 mg in the test with Syrian golden hamster [4].

As for `CCCC(=O)O[C@H]1CC[C@@]2(C)C(=CC[C@@H]3[C@@H]2CC[C@]2(C)C(C(=O)Cn4cncn4)=CC[C@@H]32)C1`, the inhibition of growth at 50 µM was 9.2% in [6], 25.6% in the test with MCF7 and 15.6% in test [7]. The IC50 result (in test [1]; in test [5]; at Androgen receptor) was “Not Active” each time. For the same compound, the Activity was determined as 2.71 mm in the test on Syrian golden hamster [2], 81.3 mg in the test with Syrian golden hamster [3] and 138.9 mg with Syrian golden hamster [4].

Consider `CCC(=O)O[C@H]1CC[C@@]2(C)C(=CC[C@@H]3[C@@H]2CC[C@]2(C)C(C(=O)Cn4cncn4)=CC[C@@H]32)C1`, for which the “growth inhibition (GI)” value with PC-3 is “inactive”. Moreover, the inhibition of growth at 50 µM in the test on MCF7 is 5.9%; in [7] it was 8.8%. Moreover, the IC50 in test [1] (read-out: IC50) was 0.088 µM; in [5] it was “Not Active”; on Androgen receptor, “Not Active”. In addition, the Activity in the test on Syrian golden hamster [2] is 2.79 mm; in the test with Syrian golden hamster [3], 89.55 mg; in the test with Syrian golden hamster [4], 157.08 mg.

The values are drawn from ChEMBL document CHEMBL3734650, “Synthesis and activity of novel 16-dehydropregnenolone acetate derivatives as inhibitors of type 1 5α-reductase and on cancer cell line SK-LU-1” (Bioorg Med Chem, 2015).
